Screening results deposited in PubChem by Johns Hopkins Ion Channel Center.
A selection: hits, their analogues and other compounds. The true share with any hit is near 3.7%.
KCNK3 inh = human KCNK3 channel inhibition, primary screen | O14649 | CHO-KCNK3 thallium flux, FluxOR fluorescence; stronger effect = lower value | B-score at 10 µM | 340,000 compounds, 0.84% hits | AID 602410;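 active = B-score under library mean minus 4 SD, starting fluorescence ratio at most library mean plus 5 SD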;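 also: more negative B-score means stronger inhibition of thallium flux through KCNK3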
Kir21 block = inhibitors of mouse Kir2.1 inward-rectifier potassium channel; B-score at 10 µM; HEK293-Kir2.1, FluxOR thallium flux fluorescence; stronger effect = lower value; 310,000 compounds, 0.85% hits; P35561;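 active = fluorescence ratio B-score at or below minus 3 SD of library scores, with starting-brightness B-score within 2 SD, cut at about -4.2 in these data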;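 also: channel flux triggered by added potassium and thallium sulfate stimulus; B-score of peak minus minimum fluorescence over baseline after thallium stimulus; more negative B-score means stronger Kir2.1 block with less thallium influx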
KCNQ1 block = inhibitors of human KCNQ1 potassium channel | CHO-K1 KCNQ1, FluxOR thallium flux fluorescence; stronger effect = higher value | B-score at 10 µM | 310,000 compounds, 1.3% hits | P51787;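 active = compounds whose thallium flux B-score, printed positive for inhibition, exceeds three library SD while starting fluorescence stays within three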;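 also: channel opened by potassium depolarization with thallium stimulus after 20 min compound exposure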
hERG protect = compounds protecting human hERG from proarrhythmic drug block; Q12809; CHO-hERG, FluxOR thallium flux, dofetilide IC70 present; activation (rescue from dofetilide block), less the hit threshold, % at 10 µM; 310,000 compounds, 0.51% hits; AID 1511;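 active = activation above the mean of controls blocked by dofetilide plus 5 SD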;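 also: thallium influx through hERG after potassium depolarization seen as dye fluorescence rise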
Target sequence (Q12809 whole entry, looked up): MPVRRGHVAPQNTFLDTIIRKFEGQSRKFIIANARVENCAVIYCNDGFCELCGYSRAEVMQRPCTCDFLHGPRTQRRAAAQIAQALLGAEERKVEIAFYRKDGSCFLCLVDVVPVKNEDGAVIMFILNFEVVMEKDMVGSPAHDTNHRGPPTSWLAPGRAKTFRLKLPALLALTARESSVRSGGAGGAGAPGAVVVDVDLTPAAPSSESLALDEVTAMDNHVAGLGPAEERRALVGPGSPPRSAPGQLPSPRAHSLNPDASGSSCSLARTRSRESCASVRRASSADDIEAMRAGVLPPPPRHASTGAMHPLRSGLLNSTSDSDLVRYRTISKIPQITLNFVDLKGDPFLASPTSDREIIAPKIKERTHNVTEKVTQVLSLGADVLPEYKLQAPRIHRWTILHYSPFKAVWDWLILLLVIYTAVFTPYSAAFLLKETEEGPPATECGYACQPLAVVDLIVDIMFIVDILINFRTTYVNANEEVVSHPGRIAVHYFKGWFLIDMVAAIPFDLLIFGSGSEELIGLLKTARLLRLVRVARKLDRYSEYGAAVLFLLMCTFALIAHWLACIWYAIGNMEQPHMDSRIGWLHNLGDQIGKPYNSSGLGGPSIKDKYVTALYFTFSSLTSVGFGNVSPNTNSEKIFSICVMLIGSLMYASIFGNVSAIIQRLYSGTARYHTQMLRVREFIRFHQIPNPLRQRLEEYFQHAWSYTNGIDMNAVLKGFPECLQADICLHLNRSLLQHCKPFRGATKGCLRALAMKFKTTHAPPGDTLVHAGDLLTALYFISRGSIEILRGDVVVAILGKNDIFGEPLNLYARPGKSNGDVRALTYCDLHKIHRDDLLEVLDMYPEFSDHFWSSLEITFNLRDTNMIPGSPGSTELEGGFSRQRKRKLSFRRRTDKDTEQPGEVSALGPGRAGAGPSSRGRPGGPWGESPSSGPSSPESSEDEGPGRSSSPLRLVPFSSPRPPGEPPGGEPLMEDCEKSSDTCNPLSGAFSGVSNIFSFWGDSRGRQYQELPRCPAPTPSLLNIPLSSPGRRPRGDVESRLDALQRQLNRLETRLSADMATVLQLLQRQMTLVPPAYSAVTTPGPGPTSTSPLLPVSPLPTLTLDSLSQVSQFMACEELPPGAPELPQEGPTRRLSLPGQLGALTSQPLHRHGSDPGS
KCNK9 block = inhibitors of human KCNK9 two-pore domain potassium channel; B-score at 10 µM; 310,000 compounds, 1.2% hits; Q9NPC2; HEK293 KCNK9, FluxOR thallium flux fluorescence; stronger effect = lower value;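 active = ratio B-score over 3 SD below the library mean, with starting fluorescence within 5 SD of its mean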;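 also: negative B-score means less thallium flux so channel inhibition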
KCNQ1 pot = human KCNQ1 channel potentiation or activation | AID 2648 | CHO-K1 KCNQ1, thallium flux FluxOR fluorescence; stronger effect = higher value | B-score at 10 µM | 310,000 compounds, 0.35% hits | P51787;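 active = fluorescence ratio B-score, a plate-corrected score, at least three library SD, with initial intensity B-score within 5 SD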
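assay system = CHO-K1 cells stably expressing KCNQ1 | medium = assay buffer, equal DMSO in all wells | timing = 37 °C overnight plating, 90-min dark dye load, 20-min compound pretreatment | measured by = kinetic FluxOR thallium fluorescence, 10-s 1-Hz baseline, 110-s post-stimulus read | measure = fluorescence change relative to baseline, converted to B score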
KCNK9 inh conf = human KCNK9 inhibitor confirmation | shares compounds with KCNK9 block | HEK293 KCNK9 cells, FluxOR thallium flux fluorescence | inhibition, % at 10 µM | 4,900 compounds, 43% hits;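 active = thallium signal inhibited by more than 5 SD of the compound-free buffer control wells, on both duplicate plates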
Kir2-1 spec = selectivity of KCNK9 modulators against mouse Kir2.1; shares compounds with KCNK9 block; Kir2.1 cells, FluxOR thallium flux fluorescence; 4,900 compounds, 4% hits; inhibition, % at 10 µM; AID 492993;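 active = thallium signal drop more than 5 SD beyond the mean of the no-compound control wells, seen in both duplicate plates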;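 also: signal is fluorescence rise after thallium addition divided by baseline fluorescence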
HEK293 Tl ctr = second check of KCNK9 modulator effects in non-induced HEK293 cells; shares compounds with KCNK9 block; 4,900 compounds, 40% hits; FluxOR thallium flux; inhibition, % at 10 µM; AID 492997;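 active = thallium signal drop beyond 5 SD of the untreated control mean, on both duplicate plates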
Each line names hits and unclear results; the compound was inactive in the other large screens (follow-up assays come after a bar, where shown).

Cc1n[nH]c(=O)c2c(NC(=O)CSc3nncn3C(C)C)oc(C)c12	none (no result: Kir21 block, KCNQ1 block, hERG protect, KCNK9 block, KCNQ1 pot)
c1ccc(-c2csc(NC3CCCCC3)n2)cc1	none | KCNK9 inh conf inactive | Kir2-1 spec inactive | HEK293 Tl ctr inactive
CC1(c2ccccc2)NC(=O)N(CC(=O)Nc2ccccc2N2CCCC2)C1=O (configuration not stated)	none
O=C(N[C@H](Cc1cc(=O)[nH]c2ccccc12)C(=O)O)c1ccc(Cl)cc1	none
CC(C)CCC(C)N=Cc1c(O)n(Cc2ccccc2)c(=O)c2ccccc12 (configuration not stated)	KCNK9 block -13 | KCNK9 inh conf 74% | Kir2-1 spec inactive | HEK293 Tl ctr 44%
Cc1ccc(/C=C2\SC(=S)N(C(Cc3ccccc3)C(=O)O)C2=O)cc1 (configuration not stated)	none | KCNK9 inh conf inactive | Kir2-1 spec inactive | HEK293 Tl ctr inactive
O=C(O)C(Cc1ccccc1)N1C(=O)/C(=C/c2ccccc2)SC1=S (configuration not stated)	none | KCNK9 inh conf inactive | Kir2-1 spec inactive | HEK293 Tl ctr inactive
COc1cccc(C2c3[nH]c4ccccc4c3C[C@H]3C(=O)N(c4ccccc4C(=O)NCCCN4CCOCC4)C(=O)N23)c1 (some centres not stated)	none
O=C(Nc1sc2c(c1C(=O)NCc1ccco1)CCCC2)c1ccc2c(c1)OCO2	KCNK9 block -10.5 | KCNK9 inh conf 42.5% | Kir2-1 spec inactive | HEK293 Tl ctr inactive
CC1(C)NC(=O)N(CC(O)COc2ccccc2C(=O)Nc2ccccc2)C1=O (configuration not stated)	KCNK9 block -15 | KCNK9 inh conf 58% | Kir2-1 spec inactive | HEK293 Tl ctr inactive
C=CCN([C@H](C(=O)OC)C(C)C)S(=O)(=O)CCNCc1ccccc1	none (no result: Kir21 block, KCNQ1 block, hERG protect, KCNK9 block, KCNQ1 pot)
Cc1cccc2c(N=O)c(O)[nH]c12	none
CCOc1ccc(C2N(c3ccc(F)cc3)C(=O)C3CCCN32)cc1OC (configuration not stated)	none
COc1ccc(-c2ccc(SCC(=O)NC3CCCCC3)nn2)cc1	none
Nc1c(C(=O)Nc2nccs2)sc2nc(-c3cccs3)cc(C(F)(F)F)c12	none
CCCOc1ccc2c3c(c(=O)oc2c1OCCC)CCCC3	KCNK9 block -12.5 | KCNK9 inh conf 74.5% | Kir2-1 spec inactive | HEK293 Tl ctr 31.0%
Cc1ccc(Sc2nc(-c3ccccc3)nnc2C(F)(F)F)cc1	none | KCNK9 inh conf inactive | Kir2-1 spec inactive | HEK293 Tl ctr inactive
O=C(Nc1ccccc1C(=O)O)c1cc(S(=O)(=O)N2CCCCC2)c(Cl)cc1Cl	none
O=c1[nH]cc(N=Cc2cc([N+](=O)[O-])ccc2O)c(=O)[nH]1	none (no result: KCNK3 inh)
O=C(Nc1ccc(N2CCOCC2)cc1)C1CCN(S(=O)(=O)c2ccccc2F)CC1	none
COc1ccc(C(=O)C(OC(=O)c2ccccc2Cl)c2ccccc2)cc1 (configuration not stated)	KCNK9 block -8.12 | KCNK9 inh conf 59.5% | Kir2-1 spec inactive | HEK293 Tl ctr 24.5%
CCOc1ccc(C2C(C#N)=C(N)SC(N)=C2C#N)cc1OC	none (no result: KCNK3 inh)
CCOc1cccc(-c2c(C(=O)N/N=C/c3c(F)cccc3Cl)nnn2-c2nonc2N)c1	KCNK9 block -9.4 | KCNK9 inh conf inactive | Kir2-1 spec inactive | HEK293 Tl ctr inactive
N#Cc1cc(N)ccc1Sc1ccc(Cl)cc1	KCNK9 block -8.51 | KCNK9 inh conf 38.0% | Kir2-1 spec inactive | HEK293 Tl ctr 32.0%
COc1cccc(-c2nc(CS(=O)(=O)CC(=O)NCC(C)c3ccccc3)c(C)o2)c1 (configuration not stated)	none | KCNK9 inh conf inactive | Kir2-1 spec inactive | HEK293 Tl ctr inactive
N#C/C(=C\c1cccs1)C(=O)Nc1nccs1	none
CCOC(=O)C1(Cc2ccccc2Cl)CCN(Cc2csc(C(C)=O)c2)CC1	none
COc1ccc(NC(=O)c2cc(S(=O)(=O)N3CCCC3)ccc2C)cn1	none (no result: Kir21 block, KCNQ1 block, hERG protect, KCNK9 block, KCNQ1 pot)
COc1ccc(CCC(=O)OCC(=O)Nc2sccc2C#N)cc1	none (no result: Kir21 block, KCNQ1 block, hERG protect, KCNK9 block, KCNQ1 pot)
COc1ccccc1N1CCN(/N=C/C=C/c2ccccc2[N+](=O)[O-])CC1	none | KCNK9 inh conf inactive | Kir2-1 spec inactive | HEK293 Tl ctr inactive
Cn1c(=O)c2c(nc(NCC3CCCO3)n2Cc2cccc(Br)c2)n(C)c1=O (configuration not stated)	none
CCc1ccc(NC(=S)N(CCN2CCCCC2)Cc2ccco2)cc1	KCNK9 block -8.83 | KCNK9 inh conf 41.0% | Kir2-1 spec inactive | HEK293 Tl ctr 40.5%
COc1cccc(C2c3[nH]c4ccccc4c3CCN2CCCn2cccn2)c1 (configuration not stated)	none
COc1ccc(-c2noc(COc3ccc(C)c(C)c3)n2)cc1OC	none | KCNK9 inh conf inactive | Kir2-1 spec inactive | HEK293 Tl ctr inactive
CCOc1ccc(-c2cc3nc(C4CCN(C(=O)OC(C)(C)C)CC4)c(C(=O)O)cn3n2)cc1	none | KCNK9 inh conf inactive | Kir2-1 spec inactive | HEK293 Tl ctr 34%
COc1ccc(/C=C2\CN(Cc3ccccc3)C/C(=C\c3ccc(OC)cc3OC)C2=O)c(OC)c1	none
N#CC(OC(=O)c1ccccc1)c1cccc([N+](=O)[O-])c1 (configuration not stated)	none (no result: Kir21 block, KCNQ1 block, hERG protect, KCNK9 block, KCNQ1 pot)
COc1ccc(NC(=O)NCCN2CCc3ccccc3C2)cc1	none
COc1cc(N=c2ssnc2Cl)c(OC)cc1Cl	none | KCNK9 inh conf inactive | Kir2-1 spec inactive | HEK293 Tl ctr inactive
CCOc1ccccc1Oc1cn[nH]c1-c1ccc(O)cc1O	KCNK9 block -10.4 | KCNK9 inh conf 32.5% | Kir2-1 spec inactive | HEK293 Tl ctr inactive
O=C1C(Cl)=C(N2CCN(Cc3ccccc3)CC2)C(=O)N1Cc1ccccc1	none | KCNK9 inh conf inactive | Kir2-1 spec inactive | HEK293 Tl ctr inactive
COc1ccccc1Nc1nc(-c2cccc([N+](=O)[O-])c2)cs1	none
